Measurements collected from several papers.
Each line is one published result; the experiments were not run side by side.
CTSL: Procathepsin L (CTSL, Homo sapiens, UniProt P07711)
XDH: Xanthine dehydrogenase/oxidase (XDH, Bos taurus, UniProt P80457)

SMILES	target	assay	setting	inhibition
O=C(Oc1cncc(Cl)c1)c1cc2c(Cl)cc(Cl)cc2[nH]1	CTSL	enzyme activity, inhibitor	10 µM	14%
N=C(N)c1ccc2cc(OC(=O)c3ccc(N=C(N)N)cc3)ccc2c1	CTSL	enzyme activity, inhibitor	10 µM	57%
Cn1cc(-c2cccc(N3CCc4c(sc5c4CC(C)(C)C5)C3=O)c2CO)cc(Nc2ccncn2)c1=O	5'-AMP-activated protein kinase catalytic subunit alpha-1 (PRKAA1, Homo sapiens, UniProt Q13131)	enzyme activity, inhibitor	1 µM	1%
CC(C)N1CCC[C@H]1CNC(=O)c1cn(C2CCCC2)c(=O)c2c1c1ccccc1n2C	Alpha-1B adrenergic receptor (Adra1b, Rattus norvegicus, UniProt P15823)	ligand displacement, radioligand	10 µM	-10%
Cn1cc(-c2cc(F)cc(N3CCn4c(cc5c4CCCC5)C3=O)c2CO)cc(Nc2ccc(N3CCN(C4COC4)CC3)cn2)c1=O	Sphingosine kinase 2 (SPHK2, Homo sapiens, UniProt Q9NRA0)	enzyme activity, inhibitor	0.1 µM	-10%
NC(=O)Cc1ccccc1	XDH	enzyme activity, inhibitor, absorbance	100 µg/mL	7.3%
CN(C(=O)[C@H](Cc1ccccc1)NC(=O)[C@@H](NC(=O)OCc1ccccc1)C(C)(C)C)N(C#N)CCC(N)=O	CTSL	enzyme activity, inhibitor	50 µM	99%
C#Cc1n[nH]c2c(-c3cn([C@@H](C)c4ccccn4)c(=O)[nH]c3=O)cc(F)cc12	Phosphatidylinositol 4-kinase beta (PI4KB, Homo sapiens, UniProt Q9UBF8)	enzyme activity, inhibitor	0.1 µM	9.3%
CC[C@H](NC(=O)OCc1ccccc1)C(=O)N[C@H](C(=O)N[C@@H](CC(C)C)C(=O)N(C)N(C#N)CCC(N)=O)C(C)(C)C	CTSL	enzyme activity, inhibitor	50 µM	100%
CC(C)C[C@H](NC(=O)[C@H]1O[C@@H]1C(=O)O)C(=O)NCCCCN=C(N)N	CTSL	enzyme activity, inhibitor	50 nM	84%
c1ccc(C(NCCNC(c2ccccc2)c2ccccc2)c2ccccc2)cc1	XDH	enzyme activity, inhibitor	10 µM	5%
COc1cc(Nc2ncc(F)c(Nc3ccc4c(n3)NC(=O)C(C)(C)O4)n2)cc(OC)c1OC	Mitogen-activated protein kinase kinase kinase kinase 5 (MAP4K5, Homo sapiens, UniProt Q9Y4K4)	binding, competition with immobilised ligand	10 µM	16%
CN(C)C(=O)COC(=O)Cc1ccc(OC(=O)c2ccc(NC(=N)N)cc2)cc1	CTSL	enzyme activity, inhibitor	10 µM	2%
